Measurements as given in paper PMC8882712 (Cell chemical biology, 2021).
Values belong to the compound of their own block, whether it stands above or below them.

What was measured:
[1] = tested on: EOL-1, RS4;11 and MM1.S cells; assay: Cell growth inhibition assay; assay type: cell-based, human; settings: for EC50: Homo sapiens, 192 h, read-out: EC50 (growth inhibition)
Outline: (§1)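 Cells were kept in RPMI 1640 with 10% FBS and 1% penicillin/streptomycin. 0.5 million cells per well were seeded in triplicate and treated with various final compound concentrations, with compound-containing medium renewed every two days. Cultures were diluted to stay below 1×10^6/mL and counted automatically every two days. EC50 came from nonlinear regression over at least three experiments, given as mean ± SD.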

EOL-1 and MM1.S cells [2] = assay: Colony formation assay; assay type: cell-based, human; settings: 2.5 μM
Outline: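 20,000 cells per well were plated in triplicate. Medium containing compound or vehicle was replaced every four days. After 4 weeks, wells were stained with 100 μg/mL iodonitrotetrazolium chloride, and colonies were counted after overnight incubation.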

cancer cells = settings: ref Bottcher et al., 2019; cited from earlier work
NSD3S = molecular target: T1, NSD3S (Homo sapiens, UniProt Q9BZ95); assay: Immunoblotting for NSD3S in 293FT cells; assay type: cell-based; settings: 48-hour treatment; for NSD3 degradation (immunoblot): 293FT cells, indicated concentrations
T1 sequence (Q9BZ95 1-645 isoform Q9BZ95-3): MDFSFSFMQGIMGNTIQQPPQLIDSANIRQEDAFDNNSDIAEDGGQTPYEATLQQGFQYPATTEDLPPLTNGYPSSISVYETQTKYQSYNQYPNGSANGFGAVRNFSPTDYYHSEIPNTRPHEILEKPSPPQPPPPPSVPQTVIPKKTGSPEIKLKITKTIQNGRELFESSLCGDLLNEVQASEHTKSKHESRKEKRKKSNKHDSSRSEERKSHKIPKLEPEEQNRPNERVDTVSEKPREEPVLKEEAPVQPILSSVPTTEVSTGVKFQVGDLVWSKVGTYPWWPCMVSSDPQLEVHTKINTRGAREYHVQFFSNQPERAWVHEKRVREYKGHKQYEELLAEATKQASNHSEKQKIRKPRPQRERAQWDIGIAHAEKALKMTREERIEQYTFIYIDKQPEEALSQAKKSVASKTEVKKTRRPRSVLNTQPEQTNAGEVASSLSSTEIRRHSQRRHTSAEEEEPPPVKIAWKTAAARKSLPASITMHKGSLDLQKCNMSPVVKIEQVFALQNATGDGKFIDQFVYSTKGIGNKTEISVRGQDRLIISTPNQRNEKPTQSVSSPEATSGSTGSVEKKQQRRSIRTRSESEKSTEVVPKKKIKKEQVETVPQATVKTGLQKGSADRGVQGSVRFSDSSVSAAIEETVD
Outline: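 293FT cells were grown in DMEM with 10% FBS and 1% penicillin/streptomycin. NSD3 was detected by western blot with rabbit anti-NSD3 antibody, using rabbit anti-GAPDH as loading control and HRP-linked secondary antibodies.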

EOL-1 cells = assay: Mass spectrometry-based global proteomic profiling; assay type: cell-based, human; settings: 2.5 μM, 30 hours, more than 5,000 proteins detected
EOL-1 and MM1.S cells [3] = assay: Apoptosis induction; assay type: cell-based, human; settings: 2.5 μM, four-day treatment
Outline: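 EOL-1 and MM1.S cells were grown in RPMI 1640 with 10% FBS and 1% penicillin/streptomycin. Lines were authenticated by genetic fingerprinting and screened monthly for mycoplasma. Apoptosis was assessed by western blot with rabbit anti-cleaved caspase-3 and anti-cleaved caspase-7 antibodies, detected with an HRP-linked anti-rabbit IgG secondary.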

[4] = tested on: CBLB, IFITM1, SELL and MAP7; assay: RT-qPCR and western blots of NSD3-upregulated gene targets; assay type: cell-based, human; settings: EOL-1 or MM1.S cells, 2.5 μM, 48 hours, compared to BI-9321 and MS9715N
Outline: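 For mRNA, RT-qPCR relative expression was calculated by the 2−ΔΔCT method and normalized to the mean of beta-actin. For protein, western blots used rabbit anti-CBLB and rabbit anti-IFITM1 antibodies with rabbit anti-GAPDH as loading control. Cells were grown in RPMI 1640 with 10% FBS.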

cMyc [5] = assay: Immunoblotting for cMyc protein levels; assay type: cell-based, human
Outline: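 cMyc was detected by western blot with rabbit anti-cMyc antibody, using rabbit anti-GAPDH as loading control. VHL status was checked with mouse anti-VHL. VHL was knocked out by CRISPR/Cas9 and compared with WT cells. EOL-1 and MM1.S cells were grown in RPMI 1640 and 293FT cells in DMEM, each with 10% FBS and 1% penicillin/streptomycin.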

cMyc [6] = assay: cMyc ubiquitination assay in EOL-1 cells; assay type: cell-based, human; settings: 2.5 μM, 48-hour treatment
Outline: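 Lysates were heat-denatured 5 min at 95°C, diluted with EBC, sonicated and cleared. Immunoprecipitation with antibody ran overnight at 4°C, then protein A/G magnetic beads for 3 h at 4°C. Blots were probed with mouse anti-ubiquitin.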

K562 cells = assay: Cell growth inhibition assay in K562 cells; assay type: cell-based, human; settings: 2.5 μM, ten days
Outline: as §1

NSD3 [7] = molecular target: T2, NSD3 (Homo sapiens, UniProt Q9BZ95); assay: Ubiquitination assay of Flag-tagged NSD3S in 293FT cells; assay type: cell-based; settings: 293FT cells expressing Flag-tagged NSD3S, 48-hour treatment
T2 sequence (Q9BZ95 1-645 isoform Q9BZ95-3): T1 sequence (Q9BZ95 1-645 isoform Q9BZ95-3)

NSD3 [8] = molecular target: T2, NSD3; assay: Immunoblotting for NSD3 degradation in hematological cancer cells; assay type: cell-based
NSD3 PWWP1 domain = molecular target: T3, NSD3 PWWP1 domain (Homo sapiens, UniProt Q9BZ95); assay: Isothermal titration calorimetry; assay type: binding
T3 sequence (Q9BZ95 247-402): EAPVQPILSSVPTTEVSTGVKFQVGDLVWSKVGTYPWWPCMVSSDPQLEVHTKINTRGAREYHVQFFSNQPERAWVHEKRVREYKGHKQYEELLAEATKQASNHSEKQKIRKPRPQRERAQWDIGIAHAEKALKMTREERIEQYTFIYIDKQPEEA

SMILES: Cc1cc(CN)cc(C)c1-c1ncn(C)c1-c1ccnc2cc(F)ccc12 [BI-9321, reference compound]
EC50 [1]: > 10 µM
colony-forming capabilities (EOL-1 and MM1.S cells [2]): little or no effect
killing of cancer cells (cancer cells): does not lead to effective killing of cancer cells

NSD3 degradation (immunoblot) (NSD3S): failed to degrade NSD3
SMILES: Cc1cc(CNCCCC(=O)NCCOCCOCCNc2cccc3c2C(=O)N(C2CCC(=O)NC2=O)C3=O)cc(C)c1-c1ncn(C)c1-c1ccnc2cc(F)ccc12 (stereo not drawn) [Compound 1, N-(2-(2-(2-((2-(2,6-dioxopiperidin-3-yl)-1,3-dioxoisoindolin-4-yl)amino)ethoxy)ethoxy)ethyl)-4-((4-(5-(7-fluoroquinolin-4-yl)-1-methyl-1H-imidazol-4-yl)-3,5-dimethylbenzyl)amino) butanamide]

NSD3 degradation (immunoblot) (NSD3S): failed to degrade NSD3
SMILES: Cc1cc(CNCCCC(=O)NCCCCCNc2cccc3c2C(=O)N(C2CCC(=O)NC2=O)C3=O)cc(C)c1-c1ncn(C)c1-c1ccnc2cc(F)ccc12 (stereo not drawn) [Compound 2, N-(5-((2-(2,6-dioxopiperidin-3-yl)-1,3-dioxoisoindolin-4-yl)amino)pentyl)-4-((4-(5-(7-fluoroquinolin-4-yl)-1-methyl-1H-imidazol-4-yl)-3,5-dimethylbenzyl)amino)butanamide]

SMILES: Cc1cc(CNCCCC(=O)NCCCCCCCCC(=O)N[C@H](C(=O)N2C[C@H](O)C[C@H]2C(=O)NCc2ccc(-c3scnc3C)cc2)C(C)(C)C)cc(C)c1-c1ncn(C)c1-c1ccnc2cc(F)ccc12 [Compound 5, (2S,4R)-1-((S)-2-(9-(4-((4-(5-(7-fluoroquinolin-4-yl)-1-methyl-1H-imidazol-4-yl)-3,5-dimethylbenzyl)amino)butanamido)nonanamido)-3,3-dimethylbutanoyl)-4-hydroxy-N-(4-(4-methylthiazol-5-yl)benzyl)pyrrolidine-2-carboxamide]
NSD3 degradation (immunoblot) (NSD3S): clearly induced NSD3 degradation at 10–40 μM

SMILES: Cc1cc(CNCCCC(=O)NCCCCNC(=O)C[C@H](NC(=O)[C@@H]2C[C@@H](O)CN2C(=O)[C@@H](NC(=O)C2(F)CC2)C(C)(C)C)c2ccc(-c3scnc3C)cc2)cc(C)c1-c1ncn(C)c1-c1ccnc2cc(F)ccc12 [Compound 6, (2S,4R)-1-((S)-2-(1-fluorocyclopropane-1-carboxamido)-3,3-dimethylbutanoyl)-N-((S)-3-((4-(4-((4-(5-(7-fluoroquinolin-4-yl)-1-methyl-1H-imidazol-4-yl)-3,5-dimethylbenzyl)amino)butanamido)butyl)amino)-1-(4-(4-methylthiazol-5-yl)phenyl)-3-oxopropyl)-4-hydroxypyrrolidine-2-carboxamide]
NSD3 degradation (immunoblot) (NSD3S): did not lead to effective degradation of NSD3

EC50 [1]: 2 to 4 µM
Dmax (NSD3 [8]; MOLM-13, read-out: maximum degradation (Dmax)): > 80%
DC50 (NSD3 [8]; read-out: half-maximal degradation concentration (DC50), MOLM13 cells, 48-hour treatment, mean ± SD from three independent experiments): 4.9 ± 0.4 µM
SMILES: Cc1cc(CNCCCC(=O)NCCCCCCCCC(=O)N[C@H](C(=O)N2C[C@H](O)C[C@H]2C(=O)N[C@@H](C)c2ccc(-c3scnc3C)cc2)C(C)(C)C)cc(C)c1-c1ncn(C)c1-c1ccnc2cc(F)ccc12 [MS9715, (2S,4R)-1-((S)-2-(9-(4-((4-(5-(7-fluoroquinolin-4-yl)-1-methyl-1H-imidazol-4-yl)-3,5-dimethylbenzyl)amino)butanamido)nonanamido)-3,3-dimethylbutanoyl)-4-hydroxy-N-((S)-1-(4-(4-methylthiazol-5-yl)phenyl)ethyl)pyrrolidine-2-carboxamide]
growth inhibitory activity ([1]; 2.5 μM, ten days, EOL-1, MM1.S and RS4;11 cells): effectively inhibited the growth
proteome-wide selectivity (significantly downregulated proteins) (EOL-1 cells): NSD3 was the only protein showing significant downregulation
induction of apoptosis (EOL-1 and MM1.S cells [3]): induced a prominent increase of apoptosis
suppression of expression of CBLB, IFITM1, SELL and MAP7 [4]: superior effect
protein levels of cMyc (cMyc [5]; EOL-1 and MM1.S cells, 2.5 μM, 48 hours): significant decrease in the protein levels of cMyc
cMyc depletion in VHL-deficient cells (cMyc [5]; VHL-deficient EOL-1 and 293FT cells relative to WT, 48-hour treatment): almost completely diminished
ubiquitination of cellular cMyc (cMyc [6]): significantly enhanced
colony-forming capabilities (EOL-1 and MM1.S cells [2]): drastically decreased colony-forming capabilities
NSD3 degradation in VHL knockout cells (NSD3S; 293FT cells with CRISPR/Cas9-mediated KO of VHL vs WT): abrogated the MS9715-mediated NSD3 degradation
growth inhibitory activity (K562 cells): little growth inhibitory effect
ubiquitination of cellular NSD3 (NSD3 [7]): induced ubiquitination of cellular NSD3 in a concentration-dependent manner
concentration-dependent depletion of cellular NSD3S (NSD3 [8]; EOL-1, MM1.S and MOLM13 cells, 48-hour treatment): concentration-dependent depletion of cellular NSD3S
depletion of NSD3S and NSD3L isoforms (NSD3 [8]; EOL-1 and MM1.S cells): led to depletion of both NSD3S and NSD3L isoforms
time-dependent NSD3S degradation (NSD3 [8]; EOL-1 and MM1.S cells, 2.5 μM): significant degradation occurring at as early as 24 hours

EC50 [1]: > 10 µM
Kd (NSD3 PWWP1 domain): 1.62 ± 0.33 µM
SMILES: Cc1cc(CNCCCC(=O)NCCCCCCCCC(=O)N[C@H](C(=O)N2C[C@@H](O)C[C@@H]2C(=O)N[C@@H](C)c2ccc(-c3scnc3C)cc2)C(C)(C)C)cc(C)c1-c1ncn(C)c1-c1ccnc2cc(F)ccc12 [MS9715N, (2R,4S)-1-((S)-2-(9-(4-((4-(5-(7-fluoroquinolin-4-yl)-1-methyl-1H-imidazol-4-yl)-3,5-dimethylbenzyl)amino)butanamido)nonanamido)-3,3-dimethylbutanoyl)-4-hydroxy-N-((S)-1-(4-(4-methylthiazol-5-yl)phenyl)ethyl)pyrrolidine-2-carboxamide]
colony-forming capabilities (EOL-1 and MM1.S cells [2]): little or no effect
